Values after ≈ are worked out from the molar mass of the structure shown.
Legend:
[1] = target: T1, Endothelin-1 receptor (Homo sapiens) (UniProt P25101); assay: Displacement of [3H]BQ-123 from human ETA receptor in human SK-N-MC cells at 100 ug/ml after 60 mins by scintillation counting; type: cell-based
T1 sequence (whole entry): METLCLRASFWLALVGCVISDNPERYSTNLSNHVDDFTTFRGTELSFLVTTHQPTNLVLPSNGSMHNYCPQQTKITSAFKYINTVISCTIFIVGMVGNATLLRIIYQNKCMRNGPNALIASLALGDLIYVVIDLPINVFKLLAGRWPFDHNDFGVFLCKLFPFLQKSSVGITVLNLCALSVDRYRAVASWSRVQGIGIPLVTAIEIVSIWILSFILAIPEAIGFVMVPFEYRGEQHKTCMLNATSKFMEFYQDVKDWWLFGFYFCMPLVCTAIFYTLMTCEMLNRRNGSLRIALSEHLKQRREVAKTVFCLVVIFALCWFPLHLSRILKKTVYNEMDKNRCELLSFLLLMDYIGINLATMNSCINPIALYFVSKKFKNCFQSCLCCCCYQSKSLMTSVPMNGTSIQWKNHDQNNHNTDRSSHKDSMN
Summary of the method: (§1)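 Confluent human neuroblastoma SK-N-MC cells, which naturally express ETA, were PBS-washed and held 15 min at room temperature in DMEM with 0.1% BSA. […] Preincubation and incubation were 30 min each at 37 °C. Cells were then put on ice, washed, lysed in 1 M NaOH for 30 min and counted by scintillation. Results are % of specific binding.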

[2] = target: T1, Endothelin-1 receptor (Homo sapiens); assay: Displacement of [3H]BQ-123 from human ETA receptor in human SK-N-MC cells at 10 ug/ml after 60 mins by scintillation counting; type: cell-based; summary of the method: as §1
[3] = target: T2, Neuropeptide Y receptor type 1 (Homo sapiens) (UniProt P25929); assay: Displacement of [3H]NPY from neuropeptide Y1 receptor in human SK-N-MC cells at 10 ug/ml after 60 mins by scintillation counting; type: cell-based
T2 sequence (whole entry): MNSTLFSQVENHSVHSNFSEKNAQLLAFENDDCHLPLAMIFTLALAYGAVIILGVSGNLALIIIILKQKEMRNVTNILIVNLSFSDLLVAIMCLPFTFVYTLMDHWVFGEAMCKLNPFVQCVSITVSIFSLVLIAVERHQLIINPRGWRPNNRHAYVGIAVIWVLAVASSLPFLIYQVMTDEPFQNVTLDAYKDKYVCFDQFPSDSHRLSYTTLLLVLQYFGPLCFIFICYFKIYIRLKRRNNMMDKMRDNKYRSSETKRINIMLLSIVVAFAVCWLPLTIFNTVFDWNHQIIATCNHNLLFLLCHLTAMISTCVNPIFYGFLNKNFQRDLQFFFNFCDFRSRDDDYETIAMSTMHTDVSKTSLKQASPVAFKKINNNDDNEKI
Summary of the method: (§2)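 SK-N-MC neuroblastoma cells, which natively express Y1, were grown to confluence, PBS-washed and equilibrated 15 min at room temperature in DMEM with 0.5% BSA. […] Steps were 30 min each at 37 °C, followed by ice, PBS wash, 1 M NaOH lysis for 30 min and scintillation counting. Results are % specific binding.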

[4] = target: T2, Neuropeptide Y receptor type 1 (Homo sapiens); assay: Displacement of [3H]NPY from neuropeptide Y1 receptor in human SK-N-MC cells at 100 ug/ml after 60 mins by scintillation counting; type: cell-based; summary of the method: as §2
Plasmodium falciparum [5] = assay: Antimalarial activity against Plasmodium falciparum D6 after 24 hrs by microtiter plate assay; type: functional, organism-based; settings: D6, 24 h
Plasmodium falciparum [6] = assay: Antimalarial activity against Plasmodium falciparum W2 after 24 hrs by microtiter plate assay; type: functional, organism-based; settings: W2, 24 h

| Compound | Activity [1] [%] | Activity [2] [%] | Activity [3] [%] | Activity [4] [%] | IC50 (Plasmodium falciparum [5]) [µg/mL] | IC50 (Plasmodium falciparum [6]) [µg/mL] |
| --- | --- | --- | --- | --- | --- | --- |
| O=C1C[C@H]2S[C@H]3C[C@]2(C=C1Br)C1=C(N3)C(=O)c2[nH]cc3c2C1=NCC3 | 79 | 100 | 90 | 40 | – | – |
| CC(C)C[C@H]1NC(=O)[C@@H](Cc2ccccc2)NC(=O)[C@@H](CC(C)C)NC(=O)[C@H](NC(=O)[C@@H](Cc2ccccc2)NC(=O)C(C)C)[C@H](C)OC(=O)[C@H](CO)NC(=O)[C@@H]([C@H](C)O)NC1=O | 96 | 99 | 100 | 18 | – | – |
| O=C1C2=C(C3=NCCc4c[nH]c1c43)C1(C=C(Br)C(O)C(Br)=C1)CCN2 (stereo unspecified) | 100 | 100 | 82 | 29 | – | – |
| Nc1ncc(C2=CCNC(=O)c3[nH]c(Br)c(Br)c32)[nH]1 | 68 | 78 | 100 | 81 | – | – |
| Nc1nc([C@H]2[C@H](CNC(=O)c3cc(Br)c[nH]3)[C@@H](CNC(=O)c3cc(Br)c[nH]3)[C@@H]2c2c[nH]c(N)n2)c[nH]1 | 80 | 100 | 95 | 12 | – | – |
| N=C(NCCCCCCNC(=N)NC(=N)Nc1ccc(Cl)cc1)NC(=N)Nc1ccc(Cl)cc1 | 79 | 100 | 100 | 81 | – | – |
| C/C=C1\NC(=O)[C@H](Cc2ccccc2)NC(=O)[C@@H](C(C)C)NC(=O)[C@@H]([C@@H](C)CC)NC(=O)[C@H](NC(=O)[C@H](NC(=O)[C@H](CCCN)NC(=O)[C@H]2CCCN2C(=O)[C@H](NC(=O)[C@@H](NC(=O)[C@@H](NC(=O)[C@H](NC(=O)CCCC(C)(C)O)C(C)C)[C@@H](C)O)C(C)C)C(C)C)[C@@H](C)CC)[C@H](C)OC(=O)[C@H](C(C)C)NC1=O | – | – | – | – | 1.5 (≈ 1 µM) | 1.2 (≈ 0.803 µM) |
| CC/C=C/C(CC)CCC[C@@]1(CC)C[C@H](CC)[C@H](CC(=O)OC)OO1 (stereo partly specified) | 88 | 100 | 100 | 100 | – | – |
| CC(=O)OC(C)C(OC(C)=O)C(CCCCCCCCCCCCC1=CC(C)OC1=O)C(=O)O (stereo unspecified) | 79 | 98 | 100 | 86 | – | – |
| CN(C)CCc1c[nH]c2ccc(Br)cc12 | 89 | 97 | 100 | 76 | – | – |
| CC/C=C/C(CC)CCC[C@@]1(CC)C[C@H](CC)[C@H](CC(=O)O)OO1 (stereo partly specified) | 68 | 100 | 100 | 56 | – | – |
| CN(C)CCc1c[nH]c2cc(Br)c(Br)cc12 | 62 | 100 | 100 | 17 | – | – |
